Measurements: ChEMBL document CHEMBL4266004, “Series of Alkynyl-Substituted Thienopyrimidines as Inhibitors of Protozoan Parasite Proliferation” (ACS Med Chem Lett, 2018)

Columns and labels:
[1] = Cytotoxicity against mouse NIH/3T3 cells; type: cell-based, NIH3T3; details: read-out: TC50 (the source's name)
[2] = test system: Trypanosoma brucei brucei; experiment: Antitrypanosomal activity against Trypanosoma brucei brucei 427 at 5 uM after 48 hrs by presto blue dye based fluorescence assay relative to control; type: functional
Outline: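 Single-concentration screen of bloodstream T. brucei cultures at 5 μM, 5 × 10^4 cells/mL; percent proliferation inhibition recorded.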

Leishmania major = experiment: Antileishmanial activity against Leishmania major intracellular amastigotes harboring luciferase infected in mouse RAW264.7 cells after 96 hrs by luminescence assay; type: functional, organism-based; details: RAW264.7, 96 h
Outline: (§1)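 L. major amastigotes screened in duplicate or quadruplicate. Selectivity derived as HepG2 TC50 / L. major EC50.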

Trypanosoma cruzi = experiment: Antitrypanosomal activity against Trypanosoma cruzi Tulahuen intracellular amastigote harboring beta-galactosidase infected in mouse NIH/3T3 cells after 96 hrs by CPRG reagent based assay; type: functional, organism-based; details: NIH3T3, 96 h
[3] = Cytotoxicity against human HepG2 cells; type: cell-based; details: read-out: TC50 (the source's name)
Plasmodium falciparum = experiment: Antimalarial activity against Plasmodium falciparum D6 trophozoites after 72 hrs by SYBR Green I dye-based fluorescence assay; type: functional, organism-based; details: D6, 72 h
Outline: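 P. falciparum D6 strain; compounds run in duplicate or quadruplicate; EC50 determined from dose-response.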

[4] = Selectivity index, ratio of TC50 for human HepG2 cells to EC50 for Leishmania major intracellular amastigotes harboring luciferase infected in mouse RAW264.7 cells; type: toxicity, cell-based; details: read-out: Selectivity Index; outline: as §1
[5] = Selectivity index, ratio of TC50 for mouse NIH/3T3 cells to EC50 for Trypanosoma cruzi Tulahuen intracellular amastigote harboring beta-galactosidase; type: toxicity, cell-based; details: read-out: Selectivity Index
Outline: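 NIH 3T3 cells, the host line for intracellular T. cruzi amastigote culture, tested for toxicity. Selectivity = NIH3T3 TC50 / T. cruzi EC50.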

[6] = Selectivity index, ratio of TC50 for human HepG2 cells to EC50 for Plasmodium falciparum D6 trophozoites; type: toxicity; details: read-out: Selectivity Index
Outline: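 P. falciparum D6 screened in duplicate or quadruplicate. Selectivity = HepG2 TC50 / P. falciparum EC50.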

[7] = Selectivity index, ratio of TC50 for human HepG2 cells to EC50 for Trypanosoma brucei brucei 427; type: toxicity; details: read-out: Selectivity Index
[8] = test system: Trypanosoma brucei brucei; experiment: Antitrypanosomal activity against Trypanosoma brucei brucei 427 after 48 hrs by presto blue dye based fluorescence assay; type: functional, organism-based; details: Trypanosoma brucei, 427, 48 h

SMILES | CC50 [1] | Activity [2] | EC50 (Leishmania major) | EC50 (Trypanosoma cruzi) | CC50 [3] | EC50 (Plasmodium falciparum) | selectivity ratio [4] | selectivity ratio [5] | selectivity ratio [6] | selectivity ratio [7] | EC50 [8]
CC(C)(C)CC#Cc1cc2ncnc(Nc3ccc(OCc4cccc(F)c4)c(Cl)c3)c2s1 | > 50 µM | 31% | > 15 µM | > 50 µM | 29.3 µM | > 15 µM | – | – | – | – | –
O=C(Cn1ccnc1[N+](=O)[O-])NCc1ccccc1 [BENZNIDAZOLE] | – | – | – | 0.79 µM | – | – | – | – | – | – | –
Fc1cccc(COc2ccc(Nc3ncnc4ccc(-c5cccc(N6CCOCC6)c5)cc34)cc2Cl)c1 | – | – | – | – | > 35 µM | – | – | – | – | – | –
CCCN(CC#Cc1cc2ncnc(Nc3ccc(OCc4cccc(F)c4)c(Cl)c3)c2s1)CCC | > 50 µM | 1% | 6 µM | > 50 µM | 26.5 µM | > 15 µM | 4.5 | – | – | – | –
CC(C)(C)OC(=O)N1CCN(CC#Cc2cc3ncnc(Nc4ccc(OCc5cccc(F)c5)c(Cl)c4)c3s2)CC1 | 47 µM | 15% | 6.9 µM | 13 µM | > 24 µM | 1.5 µM | > 3.5 | 3.6 | > 19 | – | –
CCOC(=O)CN(C)CC#Cc1cc2ncnc(Nc3ccc(OCc4cccc(F)c4)c(Cl)c3)c2s1 | 52 µM | 27% | 4.6 µM | 9.6 µM | 27 µM | 3.8 µM | 5.9 | 5.4 | 7.1 | – | –
Fc1cccc(COc2ccc(Nc3ncnc4cc(C#Cc5ncccc5F)sc34)cc2Cl)c1 | 47 µM | 19% | > 15 µM | 19 µM | 30 µM | 1.1 µM | – | 2.5 | 27 | – | –
CC(C)(C)OC(=O)N1CCC[C@H]1C#Cc1cc2ncnc(Nc3ccc(OCc4cccc(F)c4)c(Cl)c3)c2s1 | > 100 µM | >75% | 1.6 µM | > 50 µM | > 26 µM | 1.7 µM | > 16 | – | > 15 | > 22 | 1.2 µM
CCN(CC)CCCC(C)Nc1ccnc2cc(Cl)ccc12 (centres undefined) [CHLOROQUINE] | – | – | – | – | – | 0.0089 µM | – | – | – | – | –
CN(C)CC#Cc1cc2c(Nc3ccc(OCc4cccc(F)c4)c(Cl)c3)ncnc2s1 | 41 µM | >75% | 5.5 µM | 2.6 µM | > 32 µM | 1.5 µM | > 5.8 | 16 | > 21 | > 13 | 2.5 µM
COCC#Cc1cc2ncnc(Nc3ccc(OCc4cccc(F)c4)c(Cl)c3)c2s1 | > 50 µM | >75% | 9.4 µM | 30.7 µM | > 33 µM | 5.9 µM | > 3.5 | > 1.6 | > 5.6 | > 9.7 | 3.4 µM
CCOC(=O)CN(C)CC#Cc1cc2c(Nc3ccc(OCc4cccc(F)c4)c(Cl)c3)ncnc2s1 | > 50 µM | 53% | 9 µM | > 50 µM | > 28 µM | > 15 µM | > 3.1 | – | – | – | –
CN(C)CC#Cc1cc2ncnc(Nc3ccc(OCc4cccc(F)c4)c(Cl)c3)c2s1 | > 50 µM | 52% | 2.5 µM | 8.2 µM | > 32 µM | > 15 µM | > 13 | > 6 | – | – | –
Fc1cccc(COc2ccc(Nc3ncnc4cc(C#Cc5cn6ccnc6cn5)sc34)cc2Cl)c1 | > 50 µM | 33% | > 15 µM | > 50 µM | > 28 µM | 5.7 µM | – | – | > 4.9 | – | –
Fc1cccc(COc2ccc(Nc3ncnc4cc(C#CCN5CCSCC5)sc34)cc2Cl)c1 | > 50 µM | 12% | 5.9 µM | 5 µM | > 28 µM | > 15 µM | > 4.8 | > 10 | – | – | –
Fc1cccc(COc2ccc(Nc3ncnc4ccc(C#CCN5CCSCC5)cc34)cc2Cl)c1 | > 50 µM | 19% | 5.4 µM | 2.5 µM | > 29 µM | 1.1 µM | > 5.4 | > 20 | > 26 | – | –

SMILES | CC50 [1] | Activity [2] | EC50 (Leishmania major) | EC50 (Trypanosoma cruzi) | CC50 [3] | EC50 (Plasmodium falciparum) | selectivity ratio [4] | selectivity ratio [5] | selectivity ratio [6] | selectivity ratio [7] | EC50 [8]
Fc1cccc(COc2ccc(Nc3ncnc4cc(C#Cc5ccc(C(F)(F)F)nc5)sc34)cc2Cl)c1 | > 50 µM | 31% | > 3 µM | > 50 µM | > 5 µM | > 3.6 µM | – | – | – | – | –
CC(C)(C)CC#Cc1cc2c(Nc3ccc(OCc4cccc(F)c4)c(Cl)c3)ncnc2s1 | > 50 µM | 1% | > 15 µM | 30 µM | > 32 µM | 5.7 µM | – | > 1.7 | > 5.6 | – | –
Fc1cccc(COc2ccc(Nc3ncnc4cc(C#CCN5CCNCC5)sc34)cc2Cl)c1 | > 50 µM | 16% | 4 µM | > 50 µM | > 29 µM | 1.9 µM | > 7.3 | – | > 15 | – | –
COCC#Cc1cc2c(Nc3ccc(OCc4cccc(F)c4)c(Cl)c3)ncnc2s1 | 1.7 µM | 18% | 7.3 µM | 1.5 µM | 9.5 µM | 3.02 µM | 1.3 | 1.1 | 3.2 | – | –
Fc1cccc(COc2ccc(Nc3ncnc4sc(C#CCN5CCOCC5)cc34)cc2Cl)c1 | – | 48% | 6.5 µM | – | > 29 µM | 3 µM | > 4.5 | – | > 9.7 | – | –
CN(CC#Cc1cc2c(Nc3ccc(OCc4cccc(F)c4)c(Cl)c3)ncnc2s1)Cc1ccccc1 | 2.5 µM | 0% | 11 µM | 1.9 µM | 21.6 µM | 4.8 µM | 2 | 1.3 | 4.6 | – | –
Cc1ccc(C(=O)Nc2ccc(S(=O)(=O)O)c3cc(S(=O)(=O)O)cc(S(=O)(=O)O)c23)cc1NC(=O)c1cccc(NC(=O)Nc2cccc(C(=O)Nc3cc(C(=O)Nc4ccc(S(=O)(=O)O)c5cc(S(=O)(=O)O)cc(S(=O)(=O)O)c45)ccc3C)c2)c1 [SURAMIN] | – | – | – | – | – | – | – | – | – | – | 0.04 µM
CN(CC#Cc1cc2ncnc(Nc3ccc(OCc4cccc(F)c4)c(Cl)c3)c2s1)Cc1ccccc1 | > 50 µM | 18% | > 15 µM | > 50 µM | > 27 µM | > 15 µM | – | – | – | – | –
C[C@@H]1[C@H](O)[C@@H](C)/C=C/C=C/C=C/C=C/C=C/C=C/C=C/[C@H](O[C@@H]2O[C@H](C)[C@@H](O)[C@H](N)[C@@H]2O)C[C@@H]2O[C@](O)(C[C@@H](O)C[C@@H](O)[C@H](O)CC[C@@H](O)C[C@@H](O)CC(=O)O[C@H]1C)C[C@H](O)[C@H]2C(=O)O [AMPHOTERICIN B] | – | – | 0.035 µM | – | – | – | – | – | – | – | –
Fc1cccc(COc2ccc(Nc3ncnc4ccc(C#CCN5CCOCC5)cc34)cc2Cl)c1 | 33 µM | 27% | 5.5 µM | 0.8 µM | > 30 µM | 5.9 µM | > 5.5 | 41 | > 5.1 | – | –
Fc1cccc(COc2ccc(Nc3ncnc4cc(C#CCN5CCOCC5)sc34)cc2Cl)c1 | 4.7 µM | 16% | 7.6 µM | 3.4 µM | > 29 µM | 3 µM | > 3.8 | 1.4 | > 9.7 | – | –
Fc1cccc(COc2ccc(Nc3ncnc4ccc(C#CC5CCCC5)cc34)cc2Cl)c1 | > 50 µM | 2% | > 2 µM | 2 µM | > 3 µM | > 15 µM | – | > 25 | – | – | –
CC(C)CC#Cc1cc2ncnc(Nc3ccc(OCc4cccc(F)c4)c(Cl)c3)c2s1 | > 50 µM | 11% | > 15 µM | > 50 µM | > 32 µM | > 15 µM | – | – | – | – | –
CCOC(=O)CN(C)CC#Cc1ccc2ncnc(Nc3ccc(OCc4cccc(F)c4)c(Cl)c3)c2c1 | > 50 µM | 23% | > 15 µM | 8 µM | > 28 µM | > 15 µM | – | > 6.3 | – | – | –
Fc1cccc(COc2ccc(Nc3ncnc4cc(C#CC5CCCC5)sc34)cc2Cl)c1 | > 100 µM | >75% | > 15 µM | > 50 µM | > 31 µM | 3.6 µM | – | – | > 8.6 | > 41 | 0.76 µM
